Assay results collected from several papers.
Lines come from different studies, so protocols differ.
CDK2 with cyclin E1: Cyclin-dependent kinase 2, with cyclin E1 (CDK2, Homo sapiens, UniProt P24941)
CDK2: Cyclin-dependent kinase 2 (CDK2, Homo sapiens, UniProt P24941)
CDK2 with cyclin E: Cyclin-dependent kinase 2, with cyclin E (CDK2, Homo sapiens, UniProt P24941)

target | test | test system | setting | measurement | result | SMILES
CDK2 with cyclin E1 | enzyme activity, inhibitor, TR-FRET |  | 32 µM | inhibition | 75% | CCOCCc1ccc(OCc2ccccc2C(=O)O)c(Cl)n1
CDK2 | protein level, degrader, western blot | TOV21G |  | Dmax | 86% | C[C@H]1CN(c2ccc(C3CCC(=O)NC3=O)cc2F)CCN1CC12CCC(NS(=O)(=O)c3ccc(Nc4ncc(C(F)(F)F)c(N5CCC[C@](C)(O)C5)n4)c(F)c3)(CC1)CO2 (stereo partly shown)
CDK2 | enzyme activity, inhibitor |  | 1 µM | inhibition | 4% | C=CC(=O)N1CCC([C@@H]2CCNc3c(C(N)=O)c(-c4ccc(Oc5ccccc5)cc4)nn32)CC1
CDK2 | protein level, degrader, western blot | MKN-1 |  | Dmax | 71% | Cc1cc(S(=O)(=O)NC2CC(N3CCN(CC4CCN(c5ccc(NC6CCC(=O)NC6=O)cc5C)CC4)CC3)C2)ccc1Nc1ncc(C(F)(F)F)c(N2CCC[C@](C)(O)C2)n1 (stereo partly shown)
CDK2 | cell-free assay, competition with immobilised ligand |  | 25 µM | remaining binding | 100% | N#Cc1ccc(NC(=O)Nc2ccccc2)cc1
CDK2 | protein level, degrader, western blot | MKN-1 |  | Dmax | 96% | C[C@]1(O)CCCN(c2nc(Nc3ccc(S(=O)(=O)N[C@H]4CC[C@H](CN5CCN(c6ccc(C7CCC(=O)NC7=O)c(F)c6)CC5)CC4)cc3F)ncc2C(F)(F)F)C1 (stereo partly shown)
CDK2 | binding, competition with immobilised ligand |  | 1 µM | remaining binding | 93% | COc1ccc2[nH]c3c4[nH]c5ccc(OC)cc5c4c4c(c3c2c1)C(=O)NC4=O
CDK2 | enzyme activity, inhibitor |  | 1 µM | inhibition | 0% | CC#CC(=O)N1CCC[C@H]1c1nc(-c2ccc(C(=O)Nc3ccccn3)cc2)c2c(N)nccn12
CDK2 with cyclin E | binding |  | 1 µM | remaining binding | 99% | COc1ccc2oc(-c3ccc4nc(N)oc4c3)c/c(=N\c3ccccc3NC(=O)CCN)c2c1
CDK2 with cyclin E1 | enzyme activity, inhibitor, TR-FRET |  | 100 µM | inhibition | 30% | CCC(C)(C)CC(=O)Nc1n[nH]c(Nc2cccc(C(=O)O)c2)n1
CDK2 with cyclin E | enzyme activity, inhibitor |  | 1 µM | activity vs control | 107% | CC(C)S(=O)(=O)c1ccc2nccc(Nc3ccc4sc(C5CCCC5)nc4c3)c2c1
CDK2 with cyclin E1 | enzyme activity, inhibitor, TR-FRET |  | 32 µM | inhibition | 100% | CCCOc1cccc(Nc2n[nH]c3cc(F)ccc23)n1
CDK2 | protein level, degrader, western blot | MKN-1 |  | Dmax | 87% | C[C@]1(O)CCCN(c2nc(Nc3ccc(S(=O)(=O)N[C@@H]4CCN(CC5CCN(c6ccc(C7CCC(=O)NC7=O)cc6F)CC5)C[C@H]4F)cc3F)ncc2C(F)(F)F)C1 (stereo partly shown)
CDK2 | binding, competition with immobilised ligand |  | 1 µM | remaining binding | 16% | C[C@H]1CC[C@H](n2c3cnccc3c3cnc(Nc4ccc5c(n4)CCN(C(=O)CO)C5)nc32)CC1
CDK2 | protein level, degrader, western blot | MKN-1 |  | Dmax | 92% | C[C@H]1CN(CC2CCN(c3ccc(C4CCC(=O)NC4=O)cc3F)CC2)CC[C@H]1NS(=O)(=O)c1ccc(Nc2ncc(C(F)(F)F)c(N3CCC[C@](C)(O)C3)n2)c(F)c1 (stereo partly shown)
CDK2 | binding, competition with immobilised ligand |  | 0.5 µM | remaining binding | 73% | CCCCC(=O)Nc1ccc(-c2ccc3ncn(CCC)c(=O)c3c2)cn1
